Screens as filed in PubChem BioAssay.
An excerpt weighted towards active compounds, which were near 3.6% of everything screened.
STAT3 activator: increases IL-6 driven STAT3 reporter signal; 0.91% of 190,000 active; U3A cells, IL-6 STAT3-luciferase reporter, luminescence; 100% = signal with IL-6 EC80 alone; AID 871; activation (% of control), % at 5.6 µM;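 active = activation above the screen-wide mean of compound activation plus 3 SD, cut at about 130% in these data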
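Detection: reporter luminescence signal / Assay system: STAT1-lacking human U3A cells, STAT3 luciferase reporter / Incubation: compound pre-incubation 1 h before IL-6, then 6 h stimulation at 37 °C / Control set: IL-6-only high control / Read-out: % activation relative to IL-6 control / Probe or stimulus: Interleukin-6, 33 ng/mL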
AHR activator: human AHR activation. P35869. AHR-responsive luciferase reporter cells, luminescence. activation, % at 5 µM. 2.5% of 320,000 active; in the data active = activation above about 47%
Target sequence (P35869 whole entry, looked up): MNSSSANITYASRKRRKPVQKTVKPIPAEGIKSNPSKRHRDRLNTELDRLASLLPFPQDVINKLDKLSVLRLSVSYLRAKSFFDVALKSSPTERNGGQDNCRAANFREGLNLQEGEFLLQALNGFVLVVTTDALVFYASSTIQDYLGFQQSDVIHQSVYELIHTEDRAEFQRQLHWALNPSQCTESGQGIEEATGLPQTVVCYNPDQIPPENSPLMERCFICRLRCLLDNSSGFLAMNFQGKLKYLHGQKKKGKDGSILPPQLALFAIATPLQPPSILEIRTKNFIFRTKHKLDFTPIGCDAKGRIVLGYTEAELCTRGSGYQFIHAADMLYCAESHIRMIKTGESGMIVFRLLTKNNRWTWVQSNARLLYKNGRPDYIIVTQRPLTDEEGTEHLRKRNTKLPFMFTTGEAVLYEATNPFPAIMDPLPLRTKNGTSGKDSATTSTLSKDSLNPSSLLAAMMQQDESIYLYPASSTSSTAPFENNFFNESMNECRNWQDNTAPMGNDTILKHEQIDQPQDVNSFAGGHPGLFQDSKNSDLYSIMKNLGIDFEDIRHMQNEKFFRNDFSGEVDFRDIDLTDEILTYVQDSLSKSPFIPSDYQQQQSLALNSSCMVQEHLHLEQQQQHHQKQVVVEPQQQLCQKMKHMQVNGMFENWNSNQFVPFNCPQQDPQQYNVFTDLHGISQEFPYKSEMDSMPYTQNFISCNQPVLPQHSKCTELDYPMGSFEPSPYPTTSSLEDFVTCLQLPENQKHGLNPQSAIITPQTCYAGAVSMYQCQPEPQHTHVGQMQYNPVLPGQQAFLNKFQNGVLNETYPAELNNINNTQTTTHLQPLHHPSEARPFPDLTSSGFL
PolyA inh: inhibitors of polyadenylation in S. cerevisiae; activity score, % at 12 µM; 0.02% of 300,000 active; S. cerevisiae SKY197-pL101 polyadenylation reporter, beta-gal luminescence; efflux-impaired pdr1/pdr3 knockout yeast; score 100 = 6 SD above DMSO;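 active = lowest replicate activity score at least 50, where 100 means six control SD above control mean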;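 also: yeast exposed to compound for 9 h at 30 °C; higher score means more reporter readthrough which indicates perturbed polyadenylation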
PERK inhibitor: human PERK inhibition, primary cell-based screen; Q9NZJ5; CHO PERK-DD fusion, SEAP luminescence translation reporter; inhibition, % at 5.6 µM; 0.17% of 220,000 active; AID 1416;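 active = inhibition above the mean inhibition of all tested compounds plus 3 SD, set separately per screening campaign, cut at about 2.9% in these data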;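 also: PERK kinase domain activated by AP20187 dimerizer at 100 nM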
HSF1 inhib: HSF1 inhibition; activity change, negative = inhibition, % at 7.5 µM (by protocol); NIH3T3-HGL HSE-luciferase, MG132-induced, luminescence 8 h; stronger effect = lower value; 0.77% of 300,000 active;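 active = more than half of replicate wells show activity change below -50%, luminescence cut by over half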;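 also: luciferase reports HSF-1 transcriptional activity via heat shock element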
Hsp70 act: switches on Hsp70 transcription | HeLa Hsp70 promoter luciferase reporter, luminescence; scaled: vehicle 0, proteasome-inhibitor control 100% | activation, % at 10 µM | 0.04% of 200,000 active | AID 1203;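 active = activation above the mean across all tested compounds plus 3 SD, cutoff set per campaign, cut at about 5.5% in these data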
Large screens that a line does not name were inactive.

CCCn1cnc2cc(NCc3ccc(Br)cc3)ccc21	AHR activator 87 (no result: STAT3 activator, PERK inhibitor, Hsp70 act)
O=c1oc2ccccc2nc1/C=C(\O)c1ccccc1	none (no result: STAT3 activator, Hsp70 act)
O=C(/C=C(/c1ccc(Cl)cc1)n1cncn1)c1ccccc1	AHR activator 64
CCc1ccc2oc(-c3ccc(OC)cc3)cc(=Nc3c(C)n(C)n(-c4ccccc4)c3=O)c2c1	AHR activator 56.6
O=C(Nc1ccc(F)cc1)N1CCc2ccccc2C1	AHR activator 69
CCC(CC)COC(=O)C1=C(C)NC(=O)NC1c1ccc2c(c1)OCO2 (configuration not stated)	none (no result: STAT3 activator, PERK inhibitor, Hsp70 act)
COc1ccccc1N1CCN(C(=O)CSc2nc3ccccc3nc2N2CCC(C)CC2)CC1	none (no result: STAT3 activator, PERK inhibitor, Hsp70 act)
CC(C)N1CCN(Cc2ccc(Sc3nncn3C)o2)CC1CCO (configuration not stated)	none (no result: STAT3 activator, Hsp70 act)
COc1ccc(NC(=O)C2=NN(c3ccccc3)C(=O)CC2)cn1	none (no result: STAT3 activator, PolyA inh, PERK inhibitor, HSF1 inhib, Hsp70 act)
O=C(Nc1ccc(F)cc1Cl)c1ccc2c(=O)n3c(nc2c1)CCC3	none (no result: STAT3 activator, PERK inhibitor, Hsp70 act)
COc1ccc(-c2nnsc2N2C(=O)c3ccccc3C2=O)cc1	none (no result: STAT3 activator, Hsp70 act)
C#CCOCCOCCOCCNc1nc(N2CCN(C(=O)CCCCCCCCCCNC(=O)[C@H](CO)n3cc(CCCSC)nn3)CC2)nc(N2CCN(C(=O)CCCCCCCCCCNC(=O)[C@@H]([C@H](C)O)n3cc(C)nn3)CC2)n1	none (no result: STAT3 activator, PolyA inh, PERK inhibitor, HSF1 inhib, Hsp70 act)
Cc1ccc(-c2nc(C#N)c(NCC3CCCO3)o2)cc1 (configuration not stated)	AHR activator 63
Cc1c(Cl)cccc1NC(=O)c1cccc(OC(F)F)c1	HSF1 inhib -72
N/C(=N\OCc1ccc([N+](=O)[O-])cc1)c1ccncc1	none
CN(C)S(=O)(=O)n1cnc([C@@H]2[C@H]3C(=O)OC[C@@H]3C[C@@]23N=CN(Cc2ccccc2)C3=O)c1	none (no result: STAT3 activator, PolyA inh, PERK inhibitor, HSF1 inhib, Hsp70 act)
COc1ccc(/C=N\NC(=O)c2ccc([N+](=O)[O-])c(C)c2)cc1COc1ccccc1C(N)=O	none (no result: STAT3 activator, PERK inhibitor, Hsp70 act)
COc1cccc(-n2cc3c(=O)n(C)c(=O)n(C)c3c2)c1	AHR activator 59
COC(=O)c1ccc2c(c1)SC1=C(CCCC1=O)N2	AHR activator 60
COc1ccc(/C=N/NC(=O)c2ccccc2OC)cc1COc1ccccc1[N+](=O)[O-]	AHR activator 66 (no result: STAT3 activator, PERK inhibitor, Hsp70 act)
COc1ccc(NC(=O)c2ccco2)cc1NC(=O)c1cc2ccccc2o1	AHR activator 62.5
C=CCn1c(O)c(N=NC(=O)CNC(=O)c2ccco2)c2ccccc21	none
Cc1ccc(C#N)c(SCc2nnc(-c3ccc(Cl)cc3)o2)n1	HSF1 inhib -84
CCOc1ncccc1C(=O)Nc1nnc(C)s1	none
COc1ccccc1/C=C/C=N/n1c(-c2n[nH]c3c2CCC3)n[nH]c1=S	AHR activator 55 (no result: STAT3 activator, Hsp70 act)
CC(=O)[C@H]1[C@H](c2cccc(Cl)c2)C(C#N)(C#N)[C@@H]2c3ccccc3C=CN21	AHR activator 101.3 (no result: PolyA inh)
CCOc1ccccc1NC(=O)c1cc(=O)[nH]c2ccc(S(=O)(=O)N3CCOCC3)cc12	AHR activator 57 (no result: STAT3 activator, PolyA inh, PERK inhibitor, HSF1 inhib, Hsp70 act)
CC(C)(C)OC(=O)N1CCN(C(=O)c2[nH]cnc2C(=O)NCC(=O)OCc2ccccc2)CC1	HSF1 inhib -88 (no result: STAT3 activator, PERK inhibitor, Hsp70 act)
C=C(C)C(=O)Nc1nnc(-c2cccs2)s1	none
O=C(Nc1cccnc1)Nc1ccc(F)c(Cl)c1	none
Cc1nc2ccc(F)cc2cc1C(=O)Nc1cccc(Cl)c1C	AHR activator 107
CCOc1ccccc1NC(=O)N1CCc2ccccc2C1	AHR activator 68 (no result: STAT3 activator, PERK inhibitor, Hsp70 act)
CN1C(=O)C(c2ccccc2[N+](=O)[O-])C(=O)c2ccccc21 (configuration not stated)	none (no result: STAT3 activator, PERK inhibitor, Hsp70 act)
Cn1c(=O)n(CCc2ccccc2)c(=O)c2c1nc1n2CCCN1CCc1ccccc1	AHR activator 83
Cc1ccc(-n2nnc(-c3nccs3)n2)cc1	none (no result: STAT3 activator)
C=CCn1c(O)c(N=Nc2ccccc2)c2ccccc21	none (no result: STAT3 activator, PERK inhibitor, Hsp70 act)
CCCS(=O)(=O)N1CCN=C1SCc1cccc(C)c1	none
O=C(C1=C[C@H](c2ccc(C(F)(F)F)cc2)C[C@H](OCCCCO)O1)N1CCN(Cc2ccc3c(c2)OCO3)CC1	HSF1 inhib -70.1 (no result: STAT3 activator)
FC(F)c1nnc2c(Cl)cc(C(F)(F)F)cn12	none
O=C(Nc1ccc(F)cc1)c1cc2ccccc2o1	AHR activator 72.1 (no result: STAT3 activator, PERK inhibitor, Hsp70 act)
Oc1ccccc1/C=N/Nc1nn[nH]n1	HSF1 inhib -75 (no result: STAT3 activator, Hsp70 act)
NCc1oc(-c2ccccc2)cc1C(=O)O	none
CCc1ccc2oc(C(=O)NC3CCS(=O)(=O)C3)cc(=O)c2c1 (configuration not stated)	none (no result: STAT3 activator, PERK inhibitor, Hsp70 act)
COc1ccc(CCNc2oc(-c3ccc(C)cc3)nc2C#N)cc1OC	AHR activator 69
Cc1ccnc(N2CCCC(C(=O)NCc3cccs3)C2)n1 (configuration not stated)	HSF1 inhib -66
CC(=O)Nc1ccc(OCC(O)Cn2cncn2)cc1 (configuration not stated)	none (no result: STAT3 activator, PERK inhibitor, Hsp70 act)
CCn1c(=O)c(C(=O)NC(C)C)c(O)c2ccccc21	AHR activator 76
CCn1nc(C)c(CNCc2cn[nH]c2-c2cc3ccccc3o2)c1C	none (no result: STAT3 activator, Hsp70 act)
O=C(Cc1ccc(Br)cc1)OCC(=O)N1CCCCCC1	none (no result: STAT3 activator, PolyA inh, PERK inhibitor, HSF1 inhib, Hsp70 act)
COc1ccc(NC(=O)c2cc([N+](=O)[O-])ccc2O)cc1	HSF1 inhib -73.5
CN1N=C2c3ccccc3CCC2C1c1ccc(Cl)cc1 (configuration not stated)	AHR activator 66 (no result: STAT3 activator, Hsp70 act)
Cc1c(C=O)c2ccccc2n1CC(=O)NC(C)c1ccccc1 (configuration not stated)	none
OCCC1CN(CCCc2ccccc2)CCN1Cc1ccc(F)cc1 (configuration not stated)	none (no result: STAT3 activator, PERK inhibitor, Hsp70 act)
Cn1c(C(O)c2ccc(Br)cc2)nc(Cl)c1Cl (configuration not stated)	AHR activator 61 (no result: STAT3 activator, Hsp70 act)
O=c1[nH]c(N/N=C/c2ccccc2)nc2ccccc12	none
O=C(COC(=O)c1cc(S(=O)(=O)N2CCOCC2)c(Cl)cc1Cl)c1ccc[nH]1	none (no result: STAT3 activator, PolyA inh, PERK inhibitor, HSF1 inhib, Hsp70 act)
CCCCCCN(C(=O)CCl)c1ccccc1	HSF1 inhib -68 (no result: STAT3 activator, Hsp70 act)
COc1ccc(N2C(=S)NC3CS(=O)(=O)CC32)cc1 (configuration not stated)	none (no result: STAT3 activator, Hsp70 act)
CC(=O)Nc1ccc(C(=O)COC(=O)c2cc(C)oc2C)c(F)c1	none (no result: STAT3 activator, PolyA inh, PERK inhibitor, HSF1 inhib, Hsp70 act)
COc1ccc(OC)c(NC(=O)c2sc3nc(Cc4ccccc4)cc(C(F)(F)F)c3c2N)c1	none
COc1ccc(N2CCN(C(=O)NCc3cccc(OC)c3)CC2)cc1	none (no result: STAT3 activator, PERK inhibitor, Hsp70 act)
Cn1c(SCC(=O)Nc2ccc(C(=O)O)cc2)nc2scc(-c3ccccc3Cl)c2c1=O	none (no result: STAT3 activator, PolyA inh, PERK inhibitor, HSF1 inhib, Hsp70 act)
O=C(CCN1CCCCO1)N1CCCC(Nc2ccc(F)cc2)C1 (configuration not stated)	none (no result: STAT3 activator, PERK inhibitor, Hsp70 act)
Cc1ccc(NC(=O)c2ccc3nc[nH]c3c2)cc1C	AHR activator 64
COc1cc(/C=N/N=C2/C(=O)Nc3ccccc32)cc(OC)c1O	HSF1 inhib -72
